System: HEK-293T
Test: Multiplex assay against HEK293T;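 on Population Tubulin-Different-Phenotype (%): share of the cells with healthy nuclei that show this phenotype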
Type: toxicity, cell-based
Conditions: human
In short: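 Cells were classed with CellPathfinder machine-learning gating, first as Hoechst high-intensity objects or normal cells, then (normal cells) as healthy, pyknosed or fragmented nuclei, and finally (pyknosed cells) as mitotic or apoptotic. Staining of live cells at seeding used Hoechst33342, BioTracker Green Microtubule Cytoskeleton Dye, MitoTracker Red and Annexin V Alexa Fluor 680, with imaging on a CQ1 microscope at 37°C and 5% CO2 after compound addition. Tubulin, mitochondrial-mass and membrane-permeability phenotypes are per cents of healthy-nucleus cells.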

[1] = 12 h, 1 µM, compound concentration 1 uM, replicate 1
[2] = 12 h, 1 µM, compound concentration 1 uM, replicate 2
[3] = 12 h, 10 µM, compound concentration 10 uM, replicate 1
[4] = 12 h, 10 µM, compound concentration 10 uM, replicate 2
[5] = 24 h, 1 µM, compound concentration 1 uM, replicate 1
[6] = 24 h, 1 µM, compound concentration 1 uM, replicate 2
[7] = 24 h, 10 µM, compound concentration 10 uM, replicate 1
[8] = 24 h, 10 µM, compound concentration 10 uM, replicate 2
[9] = 48 h, 1 µM, compound concentration 1 uM, replicate 1
[10] = 48 h, 1 µM, compound concentration 1 uM, replicate 2
[11] = 48 h, 10 µM, compound concentration 10 uM, replicate 1
[12] = 48 h, 10 µM, compound concentration 10 uM, replicate 2

**Q.** For `CN(C)C(=O)/C(C#N)=C/c1ccc(-c2nc3cnc4[nH]ccc4c3n2C2CCCCC2)o1`, which “Population Apoptotic (%)” value [1] is on record?
**A.** 48%

**Q.** And the “Population Fragmented Nuclei (%)” value [1]?
**A.** 9%

**Q.** What about the “Population Healthy Nuclei (%)” value [1] of the same compound?
**A.** 42%

**Q.** What about the “Population Hoechst High Intensity Objects (%)” value [1] of the same compound?
**A.** 12%

**Q.** And the “Population Membrane Permeable-Phenotype (%)” value [1]?
**A.** 2%

**Q.** And the “Population Mitochondria Different-Phenotype (%)” value [1]?
**A.** 68%

**Q.** And the “Population Mitotic Cells (%)” value [1]?
**A.** 51%

**Q.** What about the “Population Normal (%)” value [1] of the same compound?
**A.** 87%

**Q.** And the “Population Pyknosed Nuclei (%)” value [1]?
**A.** 48%

**Q.** What about the “Population Tubulin-Different-Phenotype (%)” value [1] of the same compound?
**A.** 44%

**Q.** What about the “Total Cell Count” value [1] of the same compound?
**A.** 283

**Q.** What about the “Population Apoptotic (%)” value [2] of the same compound?
**A.** 21%

**Q.** And the “Population Fragmented Nuclei (%)” value [2]?
**A.** 6%

**Q.** And the “Population Healthy Nuclei (%)” value [2]?
**A.** 46%

**Q.** What about the “Population Hoechst High Intensity Objects (%)” value [2] of the same compound?
**A.** 5%

**Q.** And the “Population Membrane Permeable-Phenotype (%)” value [2]?
**A.** 5%

**Q.** And the “Population Mitochondria Different-Phenotype (%)” value [2]?
**A.** 36%

**Q.** What about the “Population Mitotic Cells (%)” value [2] of the same compound?
**A.** 78%

**Q.** What about the “Population Normal (%)” value [2] of the same compound?
**A.** 94%

**Q.** What about the “Population Pyknosed Nuclei (%)” value [2] of the same compound?
**A.** 46%

**Q.** And the “Population Tubulin-Different-Phenotype (%)” value [2]?
**A.** 37%

**Q.** What about the “Total Cell Count” value [2] of the same compound?
**A.** 175

**Q.** And the “Population Apoptotic (%)” value [3]?
**A.** 41%

**Q.** What about the “Population Fragmented Nuclei (%)” value [3] of the same compound?
**A.** 24%

**Q.** What about the “Population Healthy Nuclei (%)” value [3] of the same compound?
**A.** 39%

**Q.** What about the “Population Hoechst High Intensity Objects (%)” value [3] of the same compound?
**A.** 37%

**Q.** And the “Population Membrane Permeable-Phenotype (%)” value [3]?
**A.** 17%

**Q.** And the “Population Mitochondria Different-Phenotype (%)” value [3]?
**A.** 63%

**Q.** What about the “Population Mitotic Cells (%)” value [3] of the same compound?
**A.** 58%

**Q.** What about the “Population Normal (%)” value [3] of the same compound?
**A.** 62%

**Q.** And the “Population Pyknosed Nuclei (%)” value [3]?
**A.** 36%

**Q.** And the “Population Tubulin-Different-Phenotype (%)” value [3]?
**A.** 60%

**Q.** What about the “Total Cell Count” value [3] of the same compound?
**A.** 451

**Q.** And the “Population Apoptotic (%)” value [4]?
**A.** 32%

**Q.** And the “Population Fragmented Nuclei (%)” value [4]?
**A.** 17%

**Q.** What about the “Population Healthy Nuclei (%)” value [4] of the same compound?
**A.** 43%

**Q.** What about the “Population Hoechst High Intensity Objects (%)” value [4] of the same compound?
**A.** 25%

**Q.** And the “Population Membrane Permeable-Phenotype (%)” value [4]?
**A.** 15%

**Q.** And the “Population Mitochondria Different-Phenotype (%)” value [4]?
**A.** 50%

**Q.** What about the “Population Mitotic Cells (%)” value [4] of the same compound?
**A.** 67%

**Q.** And the “Population Normal (%)” value [4]?
**A.** 74%

**Q.** And the “Population Pyknosed Nuclei (%)” value [4]?
**A.** 39%

**Q.** What about the “Population Tubulin-Different-Phenotype (%)” value [4] of the same compound?
**A.** 79%

**Q.** What about the “Total Cell Count” value [4] of the same compound?
**A.** 219

**Q.** What about the “Population Apoptotic (%)” value [5] of the same compound?
**A.** 46%

**Q.** And the “Population Fragmented Nuclei (%)” value [5]?
**A.** 10%

**Q.** What about the “Population Healthy Nuclei (%)” value [5] of the same compound?
**A.** 45%

**Q.** What about the “Population Hoechst High Intensity Objects (%)” value [5] of the same compound?
**A.** 14%

**Q.** What about the “Population Membrane Permeable-Phenotype (%)” value [5] of the same compound?
**A.** 2%

**Q.** What about the “Population Mitochondria Different-Phenotype (%)” value [5] of the same compound?
**A.** 60%

**Q.** And the “Population Mitotic Cells (%)” value [5]?
**A.** 53%

**Q.** And the “Population Normal (%)” value [5]?
**A.** 85%

**Q.** What about the “Population Pyknosed Nuclei (%)” value [5] of the same compound?
**A.** 44%

**Q.** What about the “Population Tubulin-Different-Phenotype (%)” value [5] of the same compound?
**A.** 40%

**Q.** What about the “Total Cell Count” value [5] of the same compound?
**A.** 316

**Q.** And the “Population Apoptotic (%)” value [6]?
**A.** 21%

**Q.** And the “Population Fragmented Nuclei (%)” value [6]?
**A.** 8%

**Q.** And the “Population Healthy Nuclei (%)” value [6]?
**A.** 68%

**Q.** What about the “Population Hoechst High Intensity Objects (%)” value [6] of the same compound?
**A.** 2%

**Q.** And the “Population Membrane Permeable-Phenotype (%)” value [6]?
**A.** 10%

**Q.** And the “Population Mitochondria Different-Phenotype (%)” value [6]?
**A.** 23%

**Q.** And the “Population Mitotic Cells (%)” value [6]?
**A.** 78%

**Q.** And the “Population Normal (%)” value [6]?
**A.** 97%

**Q.** And the “Population Pyknosed Nuclei (%)” value [6]?
**A.** 22%

**Q.** And the “Population Tubulin-Different-Phenotype (%)” value [6]?
**A.** 34%

**Q.** What about the “Total Cell Count” value [6] of the same compound?
**A.** 239

**Q.** What about the “Population Apoptotic (%)” value [7] of the same compound?
**A.** 44%

**Q.** What about the “Population Fragmented Nuclei (%)” value [7] of the same compound?
**A.** 25%

**Q.** And the “Population Healthy Nuclei (%)” value [7]?
**A.** 39%

**Q.** What about the “Population Hoechst High Intensity Objects (%)” value [7] of the same compound?
**A.** 41%

**Q.** What about the “Population Membrane Permeable-Phenotype (%)” value [7] of the same compound?
**A.** 9%

**Q.** What about the “Population Mitochondria Different-Phenotype (%)” value [7] of the same compound?
**A.** 61%

**Q.** What about the “Population Mitotic Cells (%)” value [7] of the same compound?
**A.** 55%

**Q.** What about the “Population Normal (%)” value [7] of the same compound?
**A.** 58%

**Q.** What about the “Population Pyknosed Nuclei (%)” value [7] of the same compound?
**A.** 35%

**Q.** And the “Population Tubulin-Different-Phenotype (%)” value [7]?
**A.** 57%

**Q.** What about the “Total Cell Count” value [7] of the same compound?
**A.** 448

**Q.** What about the “Population Apoptotic (%)” value [8] of the same compound?
**A.** 34%

**Q.** And the “Population Fragmented Nuclei (%)” value [8]?
**A.** 22%

**Q.** And the “Population Healthy Nuclei (%)” value [8]?
**A.** 56%

**Q.** And the “Population Hoechst High Intensity Objects (%)” value [8]?
**A.** 30%

**Q.** And the “Population Membrane Permeable-Phenotype (%)” value [8]?
**A.** 7%

**Q.** And the “Population Mitochondria Different-Phenotype (%)” value [8]?
**A.** 49%

**Q.** And the “Population Mitotic Cells (%)” value [8]?
**A.** 65%

**Q.** And the “Population Normal (%)” value [8]?
**A.** 69%

**Q.** And the “Population Pyknosed Nuclei (%)” value [8]?
**A.** 21%

**Q.** What about the “Population Tubulin-Different-Phenotype (%)” value [8] of the same compound?
**A.** 72%

**Q.** What about the “Total Cell Count” value [8] of the same compound?
**A.** 280

**Q.** What about the “Population Apoptotic (%)” value [9] of the same compound?
**A.** 45%

**Q.** And the “Population Fragmented Nuclei (%)” value [9]?
**A.** 13%

**Q.** What about the “Population Healthy Nuclei (%)” value [9] of the same compound?
**A.** 49%

**Q.** And the “Population Hoechst High Intensity Objects (%)” value [9]?
**A.** 13%

**Q.** And the “Population Membrane Permeable-Phenotype (%)” value [9]?
**A.** 2%

**Q.** And the “Population Mitochondria Different-Phenotype (%)” value [9]?
**A.** 21%

**Q.** What about the “Population Mitotic Cells (%)” value [9] of the same compound?
**A.** 54%

**Q.** What about the “Population Normal (%)” value [9] of the same compound?
**A.** 86%

**Q.** What about the “Population Pyknosed Nuclei (%)” value [9] of the same compound?
**A.** 37%

**Q.** And the “Population Tubulin-Different-Phenotype (%)” value [9]?
**A.** 30%

**Q.** What about the “Total Cell Count” value [9] of the same compound?
**A.** 381

**Q.** And the “Population Apoptotic (%)” value [10]?
**A.** 15%

**Q.** And the “Population Fragmented Nuclei (%)” value [10]?
**A.** 9%

**Q.** What about the “Population Healthy Nuclei (%)” value [10] of the same compound?
**A.** 80%

**Q.** And the “Population Hoechst High Intensity Objects (%)” value [10]?
**A.** 3%

**Q.** What about the “Population Membrane Permeable-Phenotype (%)” value [10] of the same compound?
**A.** 8%

**Q.** What about the “Population Mitochondria Different-Phenotype (%)” value [10] of the same compound?
**A.** 5%

**Q.** What about the “Population Mitotic Cells (%)” value [10] of the same compound?
**A.** 84%

**Q.** And the “Population Normal (%)” value [10]?
**A.** 96%

**Q.** And the “Population Pyknosed Nuclei (%)” value [10]?
**A.** 10%

**Q.** And the “Population Tubulin-Different-Phenotype (%)” value [10]?
**A.** 21%

**Q.** And the “Total Cell Count” value [10]?
**A.** 389

**Q.** What about the “Population Apoptotic (%)” value [11] of the same compound?
**A.** 46%

**Q.** And the “Population Fragmented Nuclei (%)” value [11]?
**A.** 26%

**Q.** And the “Population Healthy Nuclei (%)” value [11]?
**A.** 46%

**Q.** What about the “Population Hoechst High Intensity Objects (%)” value [11] of the same compound?
**A.** 34%

**Q.** And the “Population Membrane Permeable-Phenotype (%)” value [11]?
**A.** 13%

**Q.** What about the “Population Mitochondria Different-Phenotype (%)” value [11] of the same compound?
**A.** 29%

**Q.** And the “Population Mitotic Cells (%)” value [11]?
**A.** 53%

**Q.** What about the “Population Normal (%)” value [11] of the same compound?
**A.** 65%

**Q.** What about the “Population Pyknosed Nuclei (%)” value [11] of the same compound?
**A.** 27%

**Q.** And the “Population Tubulin-Different-Phenotype (%)” value [11]?
**A.** 40%

**Q.** And the “Total Cell Count” value [11]?
**A.** 490

**Q.** And the “Population Apoptotic (%)” value [12]?
**A.** 35%

**Q.** And the “Population Fragmented Nuclei (%)” value [12]?
**A.** 18%

**Q.** And the “Population Healthy Nuclei (%)” value [12]?
**A.** 67%

**Q.** And the “Population Hoechst High Intensity Objects (%)” value [12]?
**A.** 21%

**Q.** And the “Population Membrane Permeable-Phenotype (%)” value [12]?
**A.** 10%

**Q.** What about the “Population Mitochondria Different-Phenotype (%)” value [12] of the same compound?
**A.** 17%

**Q.** What about the “Population Mitotic Cells (%)” value [12] of the same compound?
**A.** 64%

**Q.** What about the “Population Normal (%)” value [12] of the same compound?
**A.** 78%

**Q.** What about the “Population Pyknosed Nuclei (%)” value [12] of the same compound?
**A.** 13%

**Q.** And the “Population Tubulin-Different-Phenotype (%)” value [12]?
**A.** 49%

**Q.** And the “Total Cell Count” value [12]?
**A.** 338

— ChEMBL document CHEMBL4689842, “EUbOPEN Chemogenomics Library wave 1” (2021)
